Measured values of several laboratories.
Each line is one published result; the experiments were not run side by side.
Organism: Trypanosoma cruzi
Effect on: parasite growth

| SMILES | assay | test system | conditions | IC50 |
| --- | --- | --- | --- | --- |
| C[C@@H]1[C@H](O)[C@@H](C)/C=C/C=C/C=C/C=C/C=C/C=C/C=C/[C@H](O[C@@H]2O[C@H](C)[C@@H](O)[C@H](N)[C@@H]2O)C[C@@H]2O[C@](O)(C[C@@H](O)C[C@@H](O)[C@H](O)CC[C@@H](O)C[C@@H](O)CC(=O)O[C@H]1C)C[C@H](O)[C@H]2C(=O)O | – | NIH3T3, TULAHUEN | 96 h, intracellular, amastigote | 0.48 µM |
| FC(F)(F)c1ccccc1-c1nc(N2CCC(c3ccccn3)C2)c2ccccc2n1 (stereo not shown) | imaging | U2OS | intracellular, amastigote | 7.43 µM |
| C[Si](C)(C)c1cc(C(=O)[C@H](Cc2ccccc2)NC(=O)[C@H](Cc2ccccc2)NC(=O)N2CCOCC2)no1 (mixture of isomers) | – | TULAHUEN | intracellular, amastigote | > 64 µM |
| Cc1cc(NC(=O)Nc2ccc3c(c2)OC(F)(F)O3)cc(C(F)(F)F)n1 | – | TULAHUEN | intracellular, amastigote | 1.1 µM |
| C=C1CC[C@@H](O)[C@]2(C)CC[C@H]3C(=C)C(=O)O[C@@H]3[C@@H]12 | – | – | 72 h, epimastigote | > 50 µM |
| O=C(N[C@@H](Cc1ccccc1)C(=O)c1c[nH]nn1)[C@H](Cc1ccccc1)NC(=O)N1CCOCC1 | – | TULAHUEN | intracellular, amastigote | > 64 µM |
| c1ccc(C2CCN(c3nc(-c4cnn5c4CCCC5)nc4ccccc34)C2)nc1 (stereo not shown) | imaging | U2OS | intracellular, amastigote | 4.31 µM |
| O=C(N[C@H](CCc1ccccc1)C(=O)c1cc(Cc2ccccc2)on1)[C@H](Cc1ccccc1)NC(=O)N1CCOCC1 | – | TULAHUEN | intracellular, amastigote | > 64 µM |
| O=C(Nc1ccnc(C(F)(F)F)c1)Nc1cccc2c1OC(F)(F)O2 | – | TULAHUEN | intracellular, amastigote | 2.9 µM |
| c1ccc2c(N3CCCCC3)nc(-c3cnccn3)nc2c1 | imaging | U2OS | intracellular, amastigote | 18.6 µM |
| O=C(Cn1ccnc1[N+](=O)[O-])NCc1ccccc1 | – | L929, TULAHUEN | 7 days, intracellular, amastigote | 3.84 µM |
| C=C1CC[C@H]2C(C)=CC[C@H]3C(=C)C(=O)O[C@@H]3[C@@H]12 | – | – | 72 h, epimastigote | 1.9 µM |
| COc1ccc(Nc2nc(-c3ccc(C)cc3)nc3ccccc23)cc1 | imaging | U2OS | intracellular, amastigote | 3.09 µM |
| O=C(N[C@@H](Cc1ccccc1)C(=O)c1nc2ccccc2o1)[C@H](Cc1ccccc1)NC(=O)N1CCOCC1 | – | TULAHUEN | intracellular, amastigote | 31.5 µM |
| Cn1ccnc1-c1nc(N2CCCCC2)c2ccccc2n1 | imaging | U2OS | intracellular, amastigote | 3.89 µM |
| O=C(N[C@@H](Cc1ccccc1)C(=O)c1ncc(-c2ccccc2)o1)[C@H](Cc1ccccc1)NC(=O)N1CCOCC1 | – | TULAHUEN | intracellular, amastigote | 29.1 µM |
